MrgX1 agonist = agonists of human MrgX1 receptor, primary screen, HEK293 cells, Fluo-4 calcium flux | Mas-related G-protein coupled receptor member X1 (Homo sapiens), Q96LB2 | AID 588627, 2011 | B-score at 10 µM | 310,000 tested, 0.44% active | Fluo-4 calcium fluorescence, agonist mode; active compounds read high;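 active means calcium response B-score plate-corrected fluorescence ratio at least 3 library SD, with starting fluorescence B-score inside 5 SD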
Target sequence (Q96LB2 whole entry, looked up): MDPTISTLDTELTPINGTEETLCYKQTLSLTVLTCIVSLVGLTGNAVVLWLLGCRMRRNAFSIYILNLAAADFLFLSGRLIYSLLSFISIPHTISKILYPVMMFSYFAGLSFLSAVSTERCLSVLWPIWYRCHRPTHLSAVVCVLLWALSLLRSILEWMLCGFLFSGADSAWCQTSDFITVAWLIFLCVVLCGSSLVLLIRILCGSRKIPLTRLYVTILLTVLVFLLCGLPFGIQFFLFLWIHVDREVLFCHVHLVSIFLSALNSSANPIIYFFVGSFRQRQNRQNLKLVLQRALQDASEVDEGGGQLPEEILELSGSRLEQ
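Material: MrgX1-expressing HEK293 cells / Dosing: compound as first of three additions / Incubation: overnight seeding, then 1 h dark dye loading / Signal: Fluo-4 NW calcium fluorescence / Evaluation: B-scored fluorescence response ratio / Benchmarks: positive and negative control wells on each plate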
RGS4 act = RGS4 potentiators or activators, primary screen, cell-based, HEK293 M3R inducible RGS4, calcium flux; carbachol calcium flux Fluo4; active compounds read low; 310,000 tested, 0.92% active; B-score at 10 µM;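 active means B-score of the integrated calcium signal more than 4 SD below the library mean, with starting fluorescence not abnormally high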;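 further: negative B-score means reduced calcium response which marks RGS4 activation or potentiation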
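Also added: carbachol at ECmax as muscarinic agonist stimulus; Assay system: HEK293 cells with stable M3R and inducible RGS4; Timing: overnight RGS4 induction, 30 min dye load 37 °C, 20 min compound RT; Measured by: Fluo4-AM (2 µM) calcium-flux fluorescence, kinetic read.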
MrgX1 antagonist = antagonists of human MrgX1 receptor, primary screen, HEK293 cells, Fluo-4 calcium flux; BAM8-22 antagonism; active compounds read low; B-score at 10 µM; 310,000 tested, 1.3% active;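 active means calcium-response B-score plate-corrected more than 3 library SD below zero, starting fluorescence within 5 deviations, no agonist response on first addition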;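 further: peak minus trough fluorescence over baseline after final BAM8-22 challenge near maximal dose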
RGS4 inh = RGS4 inhibitors, primary screen, cell-based, HEK293 M3R inducible RGS4, calcium flux. Fluo-4 calcium flux; active compounds read high; triggered by carbachol at its EC20. B-score at 10 µM. 310,000 tested, 0.45% active. AID 463165, 2010;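 active means B-score, a plate-corrected calcium signal, over three deviations above library mean, with baseline fluorescence within five deviations of library mean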;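 further: RGS4 expression induced by doxycycline in cells with stable M3 receptor; B-score is computed from the integrated fluorescence ratio over baseline after carbachol; higher B-score means a larger calcium signal and so more RGS4 inhibition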
Target sequence (P49798 whole entry, looked up): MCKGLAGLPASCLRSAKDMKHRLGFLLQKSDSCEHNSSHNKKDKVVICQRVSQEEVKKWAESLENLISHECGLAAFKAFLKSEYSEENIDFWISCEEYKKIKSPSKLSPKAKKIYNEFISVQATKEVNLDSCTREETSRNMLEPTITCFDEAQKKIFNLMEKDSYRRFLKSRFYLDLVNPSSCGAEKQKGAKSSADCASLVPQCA
MrgX1 allo act = positive allosteric modulators of MrgX1, primary screen, HEK293 cells, Fluo-4 calcium flux | 310,000 tested, 0.63% active | B-score at 10 µM | FDSS; active compounds read high;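 active means plate-corrected calcium response at least 3 library SD above typical, normal starting fluorescence, not activating the receptor alone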;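 further: compound read alongside a low EC10 to EC30 dose of BAM8-22 agonist; peak minus trough fluorescence over baseline measured at the second addition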
Kir21 inh = inhibitors of mouse Kir2.1 inward-rectifier potassium channel; Inward rectifier potassium channel 2 (Mus musculus), P35561; HEK293-Kir2.1, FluxOR thallium flux fluorescence; active compounds read low; B-score at 10 µM; 310,000 tested, 0.85% active; AID 1672, 2009;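 active means fluorescence ratio B-score at or below minus 3 SD of library scores, with starting-brightness B-score within 2 SD, cut at about -4.2 in these data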;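 further: channel flux triggered by added potassium and thallium sulfate stimulus; B-score of peak minus minimum fluorescence over baseline after thallium stimulus; more negative B-score means stronger Kir2.1 block with less thallium influx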
Active calls of the source: *; i = inactive; . = no result given. Rows were chosen to be rich in hits. Some 4.1% of all compounds tested hit in one or more screens of this group.

SMILES	MrgX1 agonist	RGS4 act	MrgX1 antagonist	RGS4 inh	MrgX1 allo act	Kir21 inh
CC1CCCCN1S(=O)(=O)c1ccc(S(=O)(=O)N(Cc2ccccc2)Cc2ccco2)cc1 (centres undefined)	i	i	i	i	i	0.1
O=C1S/C(=C/c2ccc(N3CCOCC3)o2)C(=O)N1Cc1c(F)cccc1Cl	i	i	i	i	9.41*	0.01
O=C(NNc1ccc(Cl)cc1)c1c(F)cccc1Cl	i	i	i	i	i	2.47
Cc1cccc(NC(=S)N2CCN(c3ccccc3F)CC2)c1C	i	i	i	i	i	-0.88
CC(C)C(=O)NC(Nc1ccccc1F)C(Cl)(Cl)Cl (centres undefined)	i	i	i	i	i	-4.51*
C[C@@H](CSc1ccccc1)CN1CC[C@H](C(C)(C)C)CCC1=O	i	i	i	i	i	-5.29*
COc1cc(/C=N/NC(=O)c2ccc(F)cc2)ccc1OC(=O)c1ccco1	i	i	i	i	i	-1.18
CC(/C=N/NC(=O)Cc1cccn1C)=C\c1ccccc1	i	i	i	i	11.8*	0.05
Cc1ccc(-c2nc(C3CCCN(S(=O)(=O)c4ccc(C)cc4)C3)no2)cc1 (centres undefined)	i	i	i	i	i	-0.27
Cc1cc(NC(C)c2ccccc2)n2ncc(-c3ccccc3)c2n1 (centres undefined)	i	-7.03*	i	i	i	0.07
CC(C)=NNC(=O)c1c(O)c2ccccc2[nH]c1=O	i	i	i	i	i	-0.19
Nc1ccc(OCc2ccccc2)cc1	i	i	i	i	i	0.76
O=C(NCc1ccc2c(c1)OCO2)c1cc([N+](=O)[O-])ccc1N1CCCCC1	i	-7.37*	i	i	i	0.1
COC(=O)c1c(NC(=O)Cn2cnc([N+](=O)[O-])n2)sc2c1CCC(C)C2 (centres undefined)	i	-7.61*	i	i	i	-0.06
O=C1C(Cl)=C(Nc2ccc3cn[nH]c3c2)C(=O)c2ccccc21	i	i	-9.63*	i	i	1.11
Cc1ccc(C2=NN(C(=O)c3ccco3)C(O)(C(F)(F)F)C2)cc1 (centres undefined)	i	i	i	i	i	-4.62*
CC1(C)C(=O)CC[C@@]2(C)[C@H]1CC[C@@]1(C)CC3=C(CC[C@@H]12)[C@@]1(C)CCC(=O)C(C)(C)[C@@H]1CC3	i	.	i	.	i	.
Cc1oc2cc3oc(=O)c(CCC(=O)NC4CC4)c(C)c3cc2c1C	i	i	i	i	i	-0.05
COc1ccc(CC(=O)Nc2nc(C(C)(C)C)cs2)cc1	i	i	i	i	i	-8.25*
CC1CCC(C(C)C)C(OC(=O)C[n+]2cccc(C(N)=O)c2)C1 (centres undefined)	i	i	i	i	i	1.93
O=C(Cc1cn(Cc2cccc(Cl)c2)c2ccccc12)N1CCCCCC1	i	-7.19*	i	i	i	2.22
COc1ccccc1NC(=O)CCC(=O)Nc1nnc(C2CCCCC2)s1	i	i	i	i	i	2.39
COc1ccc([C@@H]2CC=C(C(=O)O)CN2S(=O)(=O)c2ccc(Cl)cc2)cc1	i	.	i	.	7.96*	.
CC(CN1CCCCC1)C(=O)NNC(=O)C12CC3CC(CC(C3)C1)C2 (centres undefined)	i	i	i	i	7.64*	-0.49
CN(C(=O)c1cc(S(=O)(=O)N2CCc3ccccc32)cn1C)C1CCCCC1	i	i	i	i	i	-0.03
SMILES	MrgX1 agonist	RGS4 act	MrgX1 antagonist	RGS4 inh	MrgX1 allo act	Kir21 inh
COc1ccccc1OCCOCCOc1ccc(C)cc1[N+](=O)[O-]	i	i	-7.02*	i	i	0.14
CCOC(=O)C1=C(N)n2c(s/c(=C/c3ccco3)c2=O)=C(C(=O)OC)C1c1ccco1 (centres undefined)	i	i	-5.74*	i	i	0.24
CCS(=O)(=O)c1ccc2oc(SCC(=O)NCc3ccccc3)nc2c1	i	-7.22*	i	i	i	1.13
COc1ccc(C(=O)Cn2nnc(-c3cccs3)n2)cc1	i	i	i	i	i	-0.41
O=C(COc1cccc(NC(=O)c2ccccc2)c1)c1ccccc1	i	i	i	i	i	-1.16
O=C(N/N=C/c1ccc(OC(F)F)cc1)c1cc[n+]([O-])cc1	i	i	-6.03*	i	i	1.48
O=C(Nc1cccc(-c2cccc(Cl)c2)c1)C1CCN(Cc2ccc(CO)o2)CC1	i	i	i	i	i	-6.14*
CC(Oc1ccccc1)C(=O)N1CCCc2ccccc21 (centres undefined)	i	i	i	i	i	-5.45*
CCOc1ccccc1CN1CCCC(C(=O)Nc2cccc(-n3cccn3)c2)C1 (centres undefined)	i	-7.01*	i	i	i	-1.86
COc1ccccc1NS(=O)(=O)c1ccc2oc(N)nc2c1	i	i	i	i	i	-4.33*
CCn1cc([N+](=O)[O-])c(C(=O)N2CCOCC2)n1	i	i	i	i	i	-1.17
Cc1ccc(S(=O)(=O)N(CC(=O)N2CCCCCC2)c2ccccc2)cc1	i	i	i	i	i	-0.49
COc1ccc([N+](=O)[O-])c(S(=O)(=O)c2ccccc2)n1	i	i	-6.18*	i	i	-3.74
CCCCNc1c(-c2cccc(-c3cc(C(C)=O)cs3)c2)nc2ccc(C)cn12	i	-7.08*	i	i	i	1.55
Cc1c(C)c(C)c(CO/N=C/c2cccs2)c(C)c1C	i	i	i	i	8.16*	-0.11
N=c1n(N)c2ccccc2n1CC(=O)c1ccc(Br)cc1	i	i	i	i	i	-5.54*
Cc1nc(N2CCOCC2)nc(OCCN(C)C)c1[N+](=O)[O-]	i	i	i	i	i	1.26
CN(CCOCCOc1ccc2ccccc2c1)Cc1ccccc1	i	i	i	i	i	-7.01*

Bioassay records deposited in PubChem BioAssay by Johns Hopkins Ion Channel Center.
